# Measured values gathered from unrelated publications.
# Compare with care: the assays were run in different laboratories.
# JAK1 JH2: Tyrosine-protein kinase JAK1, JH2 (JAK1, Homo sapiens, UniProt P23458)
# JAK1 JH1: Tyrosine-protein kinase JAK1, JH1 (JAK1, Homo sapiens, UniProt P23458)
# JAK1: Tyrosine-protein kinase JAK1 (JAK1, Homo sapiens, UniProt P23458)
SMILES,target,assay,setting,remaining binding [%]
CS(=O)(=O)N1CCCC(NC(=O)[C@H](CCC2CCCCC2)NC(=O)c2ccc(CNC(=O)c3cnc4ccccn34)cc2)C1 (stereo partly drawn),JAK1 JH2,"cell-free assay, competition with immobilised ligand",0.1 µM,100
N[C@@H]1CCN(c2nccc(-c3cnn4ncccc34)n2)C1,JAK1 JH1,"cell-free assay, competition with immobilised ligand",1 µM,100
Cc1cnc(Nc2ccc(C(=O)N3CCC(N4CCCC4)CC3)cc2)nc1-c1cc2ccccc2s1,JAK1 JH1,"binding, competition with immobilised ligand",1 µM,0
c1ccc(N2CCN(Cc3nc4ccccc4[nH]3)CC2)nc1,JAK1 JH2,"binding, competition with immobilised ligand",1 µM,76
CN1CCN(c2ccc(Nc3nccc(-c4cccc([N+](=O)[O-])c4)n3)cc2C(F)(F)F)CC1,JAK1,binding,10 µM,0.25
O=C(c1ccc(Nc2ncc(Cl)c(-c3ccc(Cl)s3)n2)cc1)N1CCC(N2CCCC2)CC1,JAK1 JH1,"binding, competition with immobilised ligand",1 µM,8.6
COc1ccc2c(c1)O[C@@H](c1ccc(OC)c(OC)c1)C[C@H]2NC(=O)C1(c2ccc3c(c2)OC(F)(F)O3)CC1,JAK1 JH2,"cell-free assay, competition with immobilised ligand",1 µM,90
COc1cnc(Nc2cccc(S(N)(=O)=O)c2)nc1N1CCN(c2ccccc2)CC1,JAK1 JH2,"binding, competition with immobilised ligand",1 µM,28
CN(C)c1nccc(-c2cnc3ncccn23)n1,JAK1,binding,1 µM,67
O=C(Nc1c[nH]nc1C(=O)NC1CCNCC1)c1cc(F)cc(F)c1,JAK1 JH1,"binding, competition with immobilised ligand",1 µM,88
F[C@@H]1CCN(c2nccc(-c3cnn4ncccc34)n2)C1,JAK1 JH1,"cell-free assay, competition with immobilised ligand",1 µM,100
CCN1CCN(Cc2ccc(C(=O)Nc3ccc(C)c(Oc4ccc5c(c4)CC(=O)N5)c3)cc2C(F)(F)F)CC1,JAK1 JH1,"binding, competition with immobilised ligand",1 µM,76
CNC(=O)[C@@H]1CC[C@@H](n2c(-c3ccc4cnccc4c3)nc3ccc(C(=O)NCc4cccc(C(N)=O)c4)cc32)C1,JAK1 JH1,"binding, competition with immobilised ligand",1 µM,88
O=C(c1ccc(Nc2nccc(-c3cc4ccccc4s3)n2)cc1)N1CCC(N2CCCC2)CC1,JAK1 JH2,"binding, competition with immobilised ligand",1 µM,3.6
CCC(=O)N[C@H]1CC[C@@H](C(=O)N(C)c2ccc(-c3nc4ccccc4o3)cc2)C1,JAK1 JH2,"cell-free assay, competition with immobilised ligand",1 µM,77
Nc1ncc2c(n1)-c1c([nH]c3ccc(C#CC4CC4)cc13)CCCC2,JAK1 JH2,"binding, competition with immobilised ligand",1 µM,97
c1cncc(-c2cccc(Nc3nccc(NC4CCCCC4)n3)c2)c1,JAK1 JH1,"binding, competition with immobilised ligand",10 µM,14
O=C(NCCCN1CCOCC1)c1ccc(Nc2nccc(-c3cc4ccccc4s3)n2)cc1,JAK1 JH1,"binding, competition with immobilised ligand",1 µM,39
COc1ccnn2ncc(-c3ccnc(N(C)C)n3)c12,JAK1,binding,1 µM,74
O=C(NCCCN1CCOCC1)c1ccc(Nc2ncc(Cl)c(-c3ccc(Cl)s3)n2)cc1,JAK1 JH2,"binding, competition with immobilised ligand",1 µM,46
COc1ncc2cc3ccccc3nc2c1C#N,JAK1 JH1,"cell-free assay, competition with immobilised ligand",5 µM,93
FC(F)(F)Oc1cccc(-c2cnc3ccc(-c4ccncc4)nn23)c1,JAK1 JH1,"cell-free assay, competition with immobilised ligand",5 µM,100
Cc1nc(C2CCN(C(=O)c3ccc(OC(F)(F)F)cc3N)CC2)c2ncc(N3CCN(C)CC3)cc2n1,JAK1 JH1,"cell-free assay, competition with immobilised ligand",1 µM,95
Cc1cnn2ncc(-c3ccnc(N(C)C)n3)c2c1,JAK1 JH1,"cell-free assay, competition with immobilised ligand",1 µM,98
CCC(=N\O)/C(C)=C/c1ccc(F)cc1,JAK1 JH2,"cell-free assay, competition with immobilised ligand",1 µM,88
C[C@H]1CCN(c2nccc(-c3cnn4ncccc34)n2)C1,JAK1,binding,1 µM,62
CCS(=O)(=O)c1cc2cc(C[C@](O)(CC(C)(C)c3ccc(F)cc3C(N)=O)C(F)(F)F)[nH]c2cn1,JAK1 JH2,"cell-free assay, competition with immobilised ligand",1 µM,95
COc1cnc(Nc2cccc(S(N)(=O)=O)c2)nc1N1CCN(c2ccccc2)C(=O)C1,JAK1 JH1,"binding, competition with immobilised ligand",1 µM,85
CN(C)c1nccc(-c2cnn3ncccc23)n1,JAK1 JH1,"cell-free assay, competition with immobilised ligand",1 µM,69
O=C(c1ccc(Nc2ncc(Cl)c(-c3cc4ccccc4s3)n2)cc1)N1CCC(N2CCCC2)CC1,JAK1 JH1,"binding, competition with immobilised ligand",1 µM,9.3
O=C(NCC1CCOCC1)c1n[nH]cc1NC(=O)c1c(F)cccc1F,JAK1 JH1,"binding, competition with immobilised ligand",1 µM,100
CN(C)c1ncc(F)c(-c2cnn3ncccc23)n1,JAK1 JH1,"cell-free assay, competition with immobilised ligand",1 µM,100
CO[C@H]1CC[C@H](CNc2ccc(S(=O)(=O)NC(=O)c3ccc(N4CCN(CC5=C(c6ccc(Cl)cc6)CC(C)(C)CC5)CC4)cc3Oc3cnc4[nH]ccc4c3)cc2[N+](=O)[O-])CC1,JAK1 JH2,"cell-free assay, competition with immobilised ligand",1 µM,100
